Experimental data published in ChEMBL document CHEMBL1671716, “Antimicrobial susceptibility patterns for recent clinical isolates of anaerobic bacteria in South Korea” (2010).
Converted amounts (≈) assume the structure as drawn.

How the values were obtained:
Type in all cases: functional
Bacteroides fragilis [1] = assay: Antimicrobial activity against Bacteroides fragilis assessed as percent resistant isolates after 48 hrs by agar dilution method
Outline: (§1)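 CLSI agar dilution on recent Korean clinical anaerobe isolates. Inoculum 10^5 CFU per spot by replicator. Plates incubated in an anaerobic chamber at 37°C for 48 h. For piperacillin plus tazobactam, tazobactam was held constant at 4 μg/ml. Resistance and susceptibility rates derived from MICs.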

Actinomyces naeslundii [2] = assay: Antimicrobial activity against Actinomyces naeslundii assessed as percent resistant isolates after 48 hrs by agar dilution method; outline: as §1
Prevotella bivia = assay: Antimicrobial activity against Prevotella bivia assessed as percent susceptible isolates after 48 hrs by agar dilution method
Outline: (§2)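 CLSI agar dilution (M11-A7); inoculum 10^5 CFU applied by replicator; plates incubated anaerobically 48 h at 37°C. For piperacillin-tazobactam, tazobactam held constant at 4 μg/ml.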

Eubacterium sp. = assay: Antimicrobial activity against Eubacterium sp. after 48 hrs by agar dilution method; outline: as §2
[3] = tested on: Peptoniphilus asaccharolyticus; assay: Antimicrobial activity against Peptoniphilus asaccharolyticus assessed as percent resistant isolates after 48 hrs by agar dilution method; outline: as §1
Hoylesella oralis = assay: Antimicrobial activity against Prevotella oralis after 48 hrs by agar dilution method; outline: as §2
Prevotella intermedia = assay: Antimicrobial activity against Prevotella intermedia assessed as percent susceptible isolates after 48 hrs by agar dilution method; outline: as §2
Clostridioides difficile = assay: Antimicrobial activity against Clostridium difficile assessed as percent resistant isolates after 48 hrs by agar dilution method
[4] = tested on: Parabacteroides distasonis; assay: Antimicrobial activity against Bacteroides distasonis after 48 hrs by agar dilution method
Outline: (§3)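 MICs on clinical anaerobe isolates by the CLSI agar dilution method. Inoculum of 10^5 CFU applied with a Steers replicator. Plates incubated 48 h at 37°C in an anaerobic chamber.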

[5] = tested on: Peptoniphilus asaccharolyticus; assay: Antimicrobial activity against Peptoniphilus asaccharolyticus assessed as percent susceptible isolates after 48 hrs by agar dilution method; outline: as §2
Actinomyces israelii [6] = assay: Antimicrobial activity against Actinomyces israelii assessed as percent susceptible isolates after 48 hrs by agar dilution method
Clostridium perfringens = assay: Antimicrobial activity against Clostridium perfringens assessed as percent susceptible isolates after 48 hrs by agar dilution method
Bacteroides ovatus = assay: Antimicrobial activity against Bacteroides ovatus assessed as percent susceptible isolates after 48 hrs by agar dilution method
Schaalia odontolytica = assay: Antimicrobial activity against Actinomyces odontolyticus after 48 hrs by agar dilution method; outline: as §3
Actinomyces naeslundii [7] = assay: Antimicrobial activity against Actinomyces naeslundii assessed as percent susceptible isolates after 48 hrs by agar dilution method
Phocaeicola vulgatus = assay: Antimicrobial activity against Bacteroides vulgatus assessed as percent resistant isolates after 48 hrs by agar dilution method; outline: as §1
Bacteroides caccae = assay: Antimicrobial activity against Bacteroides caccae after 48 hrs by agar dilution method; outline: as §3
[8] = tested on: Bifidobacterium adolescentis; assay: Antimicrobial activity against Bifidobacterium adolescentis assessed as percent resistant isolates after 48 hrs by agar dilution method; outline: as §1
Schaalia meyeri = assay: Antimicrobial activity against Actinomyces meyeri after 48 hrs by agar dilution method; outline: as §3
Eggerthella lenta = assay: Antimicrobial activity against Eubacterium lentum after 48 hrs by agar dilution method; outline: as §2
[9] = tested on: Peptoniphilus asaccharolyticus; assay: Antimicrobial activity against Peptoniphilus asaccharolyticus after 48 hrs by agar dilution method; outline: as §2
Fusobacterium varium = assay: Antimicrobial activity against Fusobacterium varium after 48 hrs by agar dilution method; outline: as §2
Anaerococcus prevotii [10] = assay: Antimicrobial activity against Anaerococcus prevotii assessed as percent resistant isolates after 48 hrs by agar dilution method; outline: as §1
Parvimonas micra = assay: Antimicrobial activity against Peptostreptococcus micros assessed as percent susceptible isolates after 48 hrs by agar dilution method; outline: as §1
[11] = tested on: Bacteroides thetaiotaomicron; assay: Antimicrobial activity against Bacteroides thetaiotaomicron assessed as percent resistant isolates after 48 hrs by agar dilution method; outline: as §1
Bacteroides fragilis [12] = assay: Antimicrobial activity against Bacteroides fragilis after 48 hrs by agar dilution method; outline: as §3
Anaerococcus prevotii [13] = assay: Antimicrobial activity against Anaerococcus prevotii assessed as percent susceptible isolates after 48 hrs by agar dilution method
Fusobacterium mortiferum = assay: Antimicrobial activity against Fusobacterium mortiferum after 48 hrs by agar dilution method; outline: as §2
Actinomyces israelii [14] = assay: Antimicrobial activity against Actinomyces israelii after 48 hrs by agar dilution method; outline: as §3

SMILES: CCC[C@@H]1C[C@@H](C(=O)N[C@@H]([C@H]2O[C@H](SC)[C@H](O)[C@@H](O)[C@H]2O)[C@H](C)Cl)N(C)C1 [CLINDAMYCIN]
- Activity (Bacteroides fragilis [1]): 33%
- Activity (Actinomyces naeslundii [2]): 15%
- Activity (Prevotella bivia): 50%
- MIC (Eubacterium sp.): 0.06 µg/mL (≈ 0.141 µM)
- MIC50 (Eubacterium sp.): 0.06 µg/mL (≈ 0.141 µM)
- MIC90 (Eubacterium sp.): > 128 µg/mL
- Activity [3]: 33%
- MIC50 (Hoylesella oralis): ≤ 0.06 µg/mL
- MIC90 (Hoylesella oralis): 128 µg/mL (≈ 301 µM)
- Activity (Prevotella intermedia): 100%
- Activity (Clostridioides difficile): 83%
- MIC50 [4]: > 128 µg/mL
- MIC90 [4]: > 128 µg/mL
- Activity [5]: 67%
- Activity (Actinomyces israelii [6]): 85%
- Activity (Clostridium perfringens): 80%
- Activity (Bacteroides ovatus): 16%
- MIC (Schaalia odontolytica): 0.06 µg/mL (≈ 0.141 µM)
- MIC50 (Schaalia odontolytica): 0.06 µg/mL (≈ 0.141 µM)
- MIC90 (Schaalia odontolytica): > 128 µg/mL
- Activity (Actinomyces naeslundii [7]): 85%
- Activity (Phocaeicola vulgatus): 68%
- MIC50 (Bacteroides caccae): > 128 µg/mL
- MIC90 (Bacteroides caccae): > 128 µg/mL
- Activity [8]: 8%
- MIC (Schaalia meyeri): 0.06 µg/mL (≈ 0.141 µM)
- MIC50 (Schaalia meyeri): 0.06 µg/mL (≈ 0.141 µM)
- MIC90 (Schaalia meyeri): > 128 µg/mL
- MIC (Eggerthella lenta): 0.06 µg/mL (≈ 0.141 µM)
- MIC50 (Eggerthella lenta): 0.06 µg/mL (≈ 0.141 µM)
- MIC90 (Eggerthella lenta): > 128 µg/mL
- MIC50 [9]: 0.125 µg/mL (≈ 0.294 µM)
- MIC90 [9]: 32 µg/mL (≈ 75.3 µM)
- MIC (Fusobacterium varium): 0.06 µg/mL (≈ 0.141 µM)
- Activity (Anaerococcus prevotii [10]): 40%
- Activity (Parvimonas micra): 23%
- Activity [11]: 68%
- MIC50 (Bacteroides fragilis [12]): 0.5 µg/mL (≈ 1.18 µM)
- MIC90 (Bacteroides fragilis [12]): > 128 µg/mL
- Activity (Anaerococcus prevotii [13]): 60%
- MIC (Fusobacterium mortiferum): 0.06 µg/mL (≈ 0.141 µM)
- MIC (Actinomyces israelii [14]): 0.06 µg/mL (≈ 0.141 µM)
- MIC50 (Actinomyces israelii [14]): 0.06 µg/mL (≈ 0.141 µM)
- MIC90 (Actinomyces israelii [14]): > 128 µg/mL

SMILES: Cc1ncc([N+](=O)[O-])n1CCO [METRONIDAZOLE]
- Activity (Bacteroides fragilis [1]): 0%
- Activity (Prevotella bivia): 100%
- MIC50 (Eubacterium sp.): 16 µg/mL (≈ 93.5 µM)
- MIC90 (Eubacterium sp.): > 128 µg/mL
- Activity [3]: 0%
- MIC50 (Hoylesella oralis): 4 µg/mL (≈ 23.4 µM)
- MIC90 (Hoylesella oralis): 8 µg/mL (≈ 46.7 µM)
- Activity (Prevotella intermedia): 100%
- Activity (Clostridioides difficile): 0%
- MIC50 [4]: 2 µg/mL (≈ 11.7 µM)
- MIC90 [4]: 2 µg/mL (≈ 11.7 µM)
- Activity [5]: 100%
- Activity (Actinomyces israelii [6]): 46%
- Activity (Clostridium perfringens): 100%
- Activity (Bacteroides ovatus): 100%
- MIC50 (Schaalia odontolytica): 16 µg/mL (≈ 93.5 µM)
- MIC90 (Schaalia odontolytica): > 128 µg/mL
- Activity (Actinomyces naeslundii [7]): 46%
- Activity (Phocaeicola vulgatus): 0%
- MIC50 (Bacteroides caccae): 2 µg/mL (≈ 11.7 µM)
- MIC90 (Bacteroides caccae): 2 µg/mL (≈ 11.7 µM)
- MIC50 (Schaalia meyeri): 16 µg/mL (≈ 93.5 µM)
- MIC90 (Schaalia meyeri): > 128 µg/mL
- MIC50 (Eggerthella lenta): 16 µg/mL (≈ 93.5 µM)
- MIC90 (Eggerthella lenta): > 128 µg/mL
- MIC50 [9]: 1 µg/mL (≈ 5.84 µM)
- MIC90 [9]: 1 µg/mL (≈ 5.84 µM)
- MIC (Fusobacterium varium): 0.13 µg/mL (≈ 0.76 µM)
- Activity (Anaerococcus prevotii [10]): 0%
- Activity (Parvimonas micra): 0%
- Activity [11]: 0%
- MIC50 (Bacteroides fragilis [12]): 2 µg/mL (≈ 11.7 µM)
- MIC90 (Bacteroides fragilis [12]): 2 µg/mL (≈ 11.7 µM)
- Activity (Anaerococcus prevotii [13]): 100%
- MIC (Fusobacterium mortiferum): 0.13 µg/mL (≈ 0.76 µM)
- MIC50 (Actinomyces israelii [14]): 16 µg/mL (≈ 93.5 µM)
- MIC90 (Actinomyces israelii [14]): > 128 µg/mL

SMILES: COc1c(N2C[C@@H]3CCCN[C@@H]3C2)c(F)cc2c(=O)c(C(=O)O)cn(C3CC3)c12 [MOXIFLOXACIN]
- Activity (Bacteroides fragilis [1]): 11%
- Activity (Actinomyces naeslundii [2]): 0%
- Activity (Prevotella bivia): 56%
- MIC50 (Eubacterium sp.): 1 µg/mL (≈ 2.49 µM)
- MIC90 (Eubacterium sp.): 2 µg/mL (≈ 4.98 µM)
- Activity [3]: 0%
- MIC50 (Hoylesella oralis): 2 µg/mL (≈ 4.98 µM)
- MIC90 (Hoylesella oralis): 8 µg/mL (≈ 19.9 µM)
- Activity (Prevotella intermedia): 100%
- MIC50 [4]: 2 µg/mL (≈ 4.98 µM)
- MIC90 [4]: 16 µg/mL (≈ 39.9 µM)
- Activity [5]: 100%
- Activity (Actinomyces israelii [6]): 92%
- Activity (Bacteroides ovatus): 72%
- MIC50 (Schaalia odontolytica): 1 µg/mL (≈ 2.49 µM)
- MIC90 (Schaalia odontolytica): 2 µg/mL (≈ 4.98 µM)
- Activity (Actinomyces naeslundii [7]): 92%
- Activity (Phocaeicola vulgatus): 18%
- MIC50 (Bacteroides caccae): 2 µg/mL (≈ 4.98 µM)
- MIC90 (Bacteroides caccae): 16 µg/mL (≈ 39.9 µM)
- Activity [8]: 15%
- MIC50 (Schaalia meyeri): 1 µg/mL (≈ 2.49 µM)
- MIC90 (Schaalia meyeri): 2 µg/mL (≈ 4.98 µM)
- MIC50 (Eggerthella lenta): 1 µg/mL (≈ 2.49 µM)
- MIC90 (Eggerthella lenta): 2 µg/mL (≈ 4.98 µM)
- MIC50 [9]: 0.25 µg/mL (≈ 0.623 µM)
- MIC90 [9]: 2 µg/mL (≈ 4.98 µM)
- Activity (Anaerococcus prevotii [10]): 13%
- Activity (Parvimonas micra): 8%
- Activity [11]: 18%
- Activity (Anaerococcus prevotii [13]): 87%
- MIC50 (Actinomyces israelii [14]): 1 µg/mL (≈ 2.49 µM)
- MIC90 (Actinomyces israelii [14]): 2 µg/mL (≈ 4.98 µM)
